Results on 3 compounds are retold here after ChEMBL document CHEMBL1158040, “Biological activities and 3D QSAR studies of a series of Delisea pulchra (cf. fimbriata) derived natural products” (J Nat Prod, 2006).

The structures appear in SMILES notation. In brackets after ≈: the same amount, converted by molar mass. Activity calls are given as the source filed them. No cut-off for these calls is given here.

In test [1] the test system is Escherichia coli. Description: Antimicrobial activity against Escherichia coli at 1 ug. It is filed as functional, organism-based. An outline of the steps: (§1)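 Direct bioautography: each compound is spotted onto TLC plates and the solvent evaporated. The test organism is then grown directly on the plate. Growth inhibition is scored at the spot as active (+) or very active (++). Where a number is given, it is the radius in mm of the inhibition zone around the spot.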

Test [2] relates to Micrococcus luteus. Kind of test: Antimicrobial activity against Micrococcus luteus at 5 ug. The test is classed as functional, organism-based. An outline of the steps: as §1
For test [3], the system named is Penicillium oxalicum. Kind of test: Antimicrobial activity against Penicillium oxalicum at 1 ug. It is filed as functional. To be noted: read-out: IZ. An outline of the steps: as §1
Test [4] concerns Mycobacterium tuberculosis. Kind of test: Antimycobacterial activity against Mycobacterium tuberculosis at 128 uM. The test is classed as functional, organism-based.
The test system of test [5] is Micrococcus luteus. Kind of test: Antimicrobial activity against Micrococcus luteus at 0.1 ug. The test is classed as functional, organism-based. An outline of the steps: as §1
Test [6] deals with Micrococcus luteus. Description: Antimicrobial activity against Micrococcus luteus at 1 ug. The test is classed as functional, organism-based. An outline of the steps:
as §1

For test [7], the system named is Penicillium oxalicum. Description: Antimicrobial activity against Penicillium oxalicum at 5 ug. It is filed as functional. To be noted: read-out: IZ. The method in brief: as §1
The test system of test [8] is Penicillium oxalicum. Kind of test: Antimicrobial activity against Penicillium oxalicum at 0.1 ug. It is filed as functional. The following applies: read-out: IZ. An outline of the steps: as §1
Test [9] deals with Penicillium oxalicum. Kind of test: Antimicrobial activity against Penicillium oxalicum at 0.01 ug. It is filed as functional. The method in brief: as §1
The test system of test [10] is Escherichia coli. Kind of test: Antimicrobial activity against Escherichia coli at 0.1 ug. The test is classed as functional, organism-based. The method in brief: as §1
In the next test the test system is LNCaP. Description: Cytotoxicity against human LNCAP cells. The test is classed as functional. To be noted: read-out: ED50 (the source's name).
For test [11], the system named is Monocyte. Description: Inhibition of LPS-stimulated IL1 production in human monocytes. The test is classed as functional, cell-based.
In test [12] the target is Human immunodeficiency virus type 1 reverse transcriptase (Human immunodeficiency virus 1) (UniProt Q72547). Kind of test: Inhibition of HIV1 RT at 200 uM. The method in brief: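 HIV-1 reverse transcriptase inhibition was measured in an ELISA-based system.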
In a further test the test system is Lu1. Kind of test: Cytotoxicity against human Lu1 cells. It is filed as functional. The following applies: read-out: ED50 (the source's name).
Test [13] has as its system KB. Kind of test: Cytotoxicity against vinblastine-sensitive human KB cells. The test is classed as functional. The following applies: read-out: ED50 (the source's name).
Test [14] concerns KB. Description: Cytotoxicity against human KB cells. It is filed as functional. The following applies: read-out: ED50 (the source's name).
In test [15] the test system is Penicillium oxalicum. Description: Antimicrobial activity against Penicillium oxalicum at 10 ug. The test is classed as functional. The following applies: read-out: IZ. An outline of the steps:
as §1

The subject of test [16] is Bacillus subtilis. Kind of test: Antimicrobial activity against Bacillus subtilis at 10 ug. It is filed as functional, organism-based. An outline of the steps: as §1
In test [17] the test system is Escherichia coli. Description: Antimicrobial activity against Escherichia coli at 10 ug. It is filed as functional, organism-based. The method in brief: as §1
In test [18] the test system is Monocyte. Description: Inhibition of IL1 biosynthesis in human monocytes. The test is classed as functional, cell-based.
The test system of the next test is Plasmodium falciparum. Description: Antimalarial activity against chloroquine-sensitive Plasmodium falciparum D6 at 10 ug/ml. It is filed as functional.
For test [19], the system named is Bacillus subtilis. Description: Antimicrobial activity against Bacillus subtilis at 5 ug. It is filed as functional, organism-based. An outline of the steps: as §1
Test [20] deals with Micrococcus luteus. Description: Antimicrobial activity against Micrococcus luteus at 10 ug. The test is classed as functional, organism-based. An outline of the steps:
as §1

Another test concerns Mycobacterium avium. Description: Antimycobacterial activity against Mycobacterium avium at 128 uM. It is filed as functional, organism-based.
Test [21] deals with Bacillus subtilis. Kind of test: Antimicrobial activity against Bacillus subtilis at 1 ug. The test is classed as functional, organism-based. The method in brief:
as §1

The subject of test [22] is KB. Kind of test: Cytotoxicity against vinblastine-resistant human KB cells. To be noted: read-out: ED50 (the source's name). The test is classed as functional. An outline of the steps: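 The vinblastine-resistant KB-V1 line was tested both with and without added vinblastine in the cultured tumour-cell cytotoxicity panel. Results are reported as ED50.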
The next test relates to ZR-75-1. Kind of test: Cytotoxicity against human ZR-75-1 cells. The test is classed as functional. To be noted: read-out: ED50 (the source's name).
The nature of test [23]: Inhibition of PKC.
The test system of test [24] is Escherichia coli. Description: Antimicrobial activity against Escherichia coli at 5 ug. It is filed as functional, organism-based. An outline of the steps:
as §1

For test [25], the system named is Penicillium oxalicum. Kind of test: Antimicrobial activity against Penicillium oxalicum at 0.8 ug. It is filed as functional. To be noted: read-out: IZ. An outline of the steps: as §1
Test [26] concerns Penicillium oxalicum. Description: Antimicrobial activity against Penicillium oxalicum at 1.6 ug. The test is classed as functional. To be noted: read-out: IZ. The method in brief:
as §1

Test [27] deals with Bacillus subtilis. Kind of test: Antimicrobial activity against Bacillus subtilis at 0.1 ug. The test is classed as functional, organism-based. An outline of the steps:
as §1

A short description of test [28]: Inhibition of TK assessed as residual activity at 200 ug/ml. An outline of the steps:
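The enzyme was tyrosine kinase p56lck, with test compounds at 200 μg/mL. The read-out is the remaining enzyme activity.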

As a reminder, the IC50 is the concentration needed to halve the response being measured. The low end stands for greater potency, the high end for weaker potency. `CCC[C@@H](OC(C)=O)C1=C(Br)/C(=C/Br)OC1=O`: the result (with Escherichia coli [1]; in test [4]; in the test with Micrococcus luteus [5]; with Penicillium oxalicum [9]; with Escherichia coli [10]; in test [12]) was inactive. Besides, in the test on Escherichia coli [24], the result was inactive. Moreover, the result with Micrococcus luteus [2], with Micrococcus luteus [6], in the test on Bacillus subtilis [16], with Escherichia coli [17], in the test on Bacillus subtilis [19] and with Micrococcus luteus [20] was Active. Moreover, in the test on Bacillus subtilis [21], the outcome was Active. Besides, in the test with Penicillium oxalicum [3], the zone of inhibition at 1 µg/disc was determined as 11 mm. The zone of inhibition at 5 µg/disc with Penicillium oxalicum [7] is 15 mm. Besides, the zone of inhibition at 0.1 µg/disc in the test on Penicillium oxalicum [8] worked out at 7 mm. The EC50 with LNCaP was 0.5 µg/mL (≈ 1.36 µM); with Lu1 it was 1.7 µg/mL (≈ 4.62 µM); with KB [13] it was 2.1 µg/mL (≈ 5.71 µM); in the test with KB [14] it was 0.8 µg/mL (≈ 2.17 µM); with KB [22] it was 1 µg/mL (≈ 2.72 µM); in the test with ZR-75-1, 1.6 µg/mL (≈ 4.35 µM). Besides, the IC50 in the test with Monocyte [11] is 1.3 µM; in the test with Monocyte [18], 3 µM; in the test on Mycobacterium avium, 350 µM; in test [23] it was 67 µM. Also, in the test with Penicillium oxalicum [15], the zone of inhibition at 10 µg/disc amounted to 16 mm. Further, in the test on Plasmodium falciparum, the Activity is greater than 50%.

With `Clc1ccc(COC(Cn2ccnc2)c2ccc(Cl)cc2Cl)c(Cl)c1` (stereo unspecified) [MICONAZOLE], the zone of inhibition at 0.8 µg/disc with Penicillium oxalicum [25] was found to be 3 mm. For the same compound, the zone of inhibition at 1.6 µg/disc in the test on Penicillium oxalicum [26] is 5 mm.

In the case of `CCC[C@@H](O)C1=C(Br)/C(=C/Br)OC1=O`, the outcome in the test on Escherichia coli [1], with Micrococcus luteus [2], in the test with Micrococcus luteus [6], with Bacillus subtilis [27], in the test on Bacillus subtilis [16] and with Escherichia coli [17] was Active. Moreover, the result in the test on Bacillus subtilis [19], in the test with Micrococcus luteus [20], with Bacillus subtilis [21] and in the test with Escherichia coli [24] was Active. Also, the zone of inhibition at 1 µg/disc in the test on Penicillium oxalicum [3] came to 20 mm. In addition, the outcome (in [4]; in the test with Micrococcus luteus [5]; with Penicillium oxalicum [9]; in test [12]) was inactive. For the same compound, in the test on Penicillium oxalicum [7], the zone of inhibition at 5 µg/disc is 26 mm. Moreover, the zone of inhibition at 0.1 µg/disc in the test on Penicillium oxalicum [8] was 6 mm. The EC50 in the test on LNCaP is 0.2 µg/mL (≈ 0.614 µM); in the test on Lu1, 0.3 µg/mL (≈ 0.92 µM); in the test with KB [13] it was 3.4 µg/mL (≈ 10.4 µM); in the test with KB [14], 0.4 µg/mL (≈ 1.23 µM); with KB [22], 0.1 µg/mL (≈ 0.307 µM); in the test on ZR-75-1, less than 0.1 µg/mL. The half-inhibitory concentration (IC50) with Monocyte [11] turned out to be 0.6 µM; in the test on Monocyte [18], 1.5 µM; in the test on Mycobacterium avium, 350 µM; in test [23] it was 76 µM. Also, in the test with Penicillium oxalicum [15], the zone of inhibition at 10 µg/disc came to 27 mm. For the same compound, the Activity in the test with Plasmodium falciparum was greater than 50%; in test [28], 3.4%.
